Experimental data taken from ChEMBL document CHEMBL1944546, “Structure-activity relationships of novel alkylides: 3-O-arylalkyl clarithromycin derivatives with improved antibacterial activities” (2012).
Converted amounts (≈) assume the structure as drawn.

Tests used:
Streptococcus pneumoniae [1] = experiment: Antibacterial activity against penicillin-, constitutive MLS-resistant Streptococcus pneumoniae PU 11 by broth microdilution method; type: functional
In short: (§1)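 MIC by broth microdilution following CLSI (2010) recommendations, using clinical isolates identified by 16S rDNA sequencing and labelled by genotype and phenotype. S. aureus ATCC 29213 and S. pneumoniae ATCC 49619 were run as control strains, and azithromycin, clarithromycin and 3-OH-clarithromycin were tested as reference agents.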

Streptococcus pneumoniae [2] = experiment: Antibacterial activity against efflux,penicillin-susceptible Streptococcus pneumoniae PU 09 by broth microdilution method; type: functional
In short: (§2)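 MIC read by broth microdilution following CLSI (2010) guidance. The clinical isolates were identified by 16S rDNA sequencing and labelled by genotype and phenotype. S. aureus ATCC 29213 and S. pneumoniae ATCC 49619 were the control strains. Azithromycin, clarithromycin and 3-OH-clarithromycin were run as reference compounds.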

Staphylococcus hominis = experiment: Antibacterial activity against methicillin-resistant, coagulase-negative, inducible MLS-resistant Staphylococcus hominis E3 by broth microdilution method; type: functional; in short: as §1
Streptococcus pneumoniae [3] = experiment: Antibacterial activity against penicillin-susceptible, constitutive MLS-resistant Streptococcus pneumoniae PU 27 by broth microdilution method; type: functional; in short: as §1
Streptococcus pneumoniae [4] = experiment: Antibacterial activity against erythromycin-susceptible Streptococcus pneumoniae ATCC 49619 by broth microdilution method; type: functional; in short: as §2
[5] = test system: Staphylococcus epidermidis; experiment: Antibacterial activity against methicillin-susceptible, inducible MLS-resistant Staphylococcus epidermidis E1 by broth microdilution method; type: functional; in short: as §1
Streptococcus pyogenes [6] = experiment: Antibacterial activity against erythromycin-susceptible Streptococcus pyogenes A 3 by broth microdilution method; type: functional; in short: as §2
Staphylococcus aureus [7] = experiment: Antibacterial activity against methicillin-, constitutive MLS-resistant […] by broth microdilution method; type: functional; in short: as §1
Staphylococcus aureus [8] = experiment: Antibacterial activity against methicillin-, inducible MLS-resistant Staphylococcus aureus PU 32 by broth microdilution method
Staphylococcus aureus [9] = experiment: Antibacterial activity against methicillin-susceptible, inducible MLS-resistant Staphylococcus aureus PU 64 by broth microdilution method; type: functional; in short: as §1
Streptococcus pyogenes [10] = experiment: Antibacterial activity against constitutive MLS-resistant Streptococcus pyogenes A 2 by broth microdilution method; type: functional; in short: as §1
[11] = test system: Streptococcus dysgalactiae; experiment: Antibacterial activity against efflux, erythromycin-resistant Streptococcus dysgalactiae A 1 by broth microdilution method; type: functional; in short: as §1
[12] = test system: Staphylococcus haemolyticus; experiment: Antibacterial activity against methicillin-resistant, coagulase-negative, constitutive MLS-resistant Staphylococcus haemolyticus PU 19 by broth microdilution method; type: functional; in short: as §1
Staphylococcus aureus [13] = experiment: Antibacterial activity against erythromycin-susceptible Staphylococcus aureus ATCC 29213 by broth microdilution method; type: functional; in short: as §2
[14] = test system: Staphylococcus epidermidis; experiment: Antibacterial activity against methicillin-resistant, constitutive MLS-resistant Staphylococcus epidermidis E2 by broth microdilution method; type: functional; in short: as §1

For `CC[C@H]1OC(=O)[C@H](C)[C@@H](OCCCc2cncnc2)[C@H](C)[C@@H](O[C@@H]2O[C@H](C)C[C@H](N(C)C)[C@H]2O)[C@](C)(OC)C[C@@H](C)/C(=N\OCc2ccccc2Cl)[C@H](C)[C@H]2OC(=O)O[C@@]21C`, the MIC (Streptococcus pneumoniae [1]) was > 256 µg/mL, the MIC (Streptococcus pneumoniae [2]) was 2 µg/mL (≈ 2.28 µM) and the MIC (Staphylococcus hominis) was > 256 µg/mL. The MIC (Streptococcus pneumoniae [3]) was 32 µg/mL (≈ 36.6 µM), the MIC (Streptococcus pneumoniae [4]) was 1 µg/mL (≈ 1.14 µM) and the MIC [5] was > 256 µg/mL. The MIC (Streptococcus pyogenes [6]) was 1 µg/mL (≈ 1.14 µM), the MIC (Staphylococcus aureus [7]) was > 256 µg/mL and the MIC (Staphylococcus aureus [8]) was 16 µg/mL (≈ 18.3 µM). For the same molecule, the MIC (Staphylococcus aureus [9]) was > 256 µg/mL, the MIC (Streptococcus pyogenes [10]) was 32 µg/mL (≈ 36.6 µM) and the MIC [11] was 4 µg/mL (≈ 4.57 µM). The MIC [12] was > 256 µg/mL, the MIC (Staphylococcus aureus [13]) was 16 µg/mL (≈ 18.3 µM) and the MIC [14] was > 256 µg/mL.
`CC[C@H]1OC(=O)[C@H](C)[C@@H](OC/C=C/c2cccnc2)[C@H](C)[C@@H](O[C@@H]2O[C@H](C)C[C@H](N(C)C)[C@H]2O)[C@](C)(OC)C[C@@H](C)/C(=N\OCc2ccccc2Cl)[C@H](C)[C@H]2OC(=O)O[C@@]21C` showed an MIC (Streptococcus pneumoniae [1]) of 16 µg/mL (≈ 18.3 µM), an MIC (Streptococcus pneumoniae [2]) of 8 µg/mL (≈ 9.17 µM) and an MIC (Streptococcus pneumoniae [3]) of 16 µg/mL (≈ 18.3 µM). For the same molecule, the MIC (Streptococcus pneumoniae [4]) was 4 µg/mL (≈ 4.58 µM), the MIC (Staphylococcus aureus [8]) was 32 µg/mL (≈ 36.7 µM) and the MIC [12] was 32 µg/mL (≈ 36.7 µM). It also gave an MIC (Staphylococcus aureus [13]) of 32 µg/mL (≈ 36.7 µM).
In the case of `CC[C@H]1OC(=O)[C@H](C)[C@@H](O)[C@H](C)[C@@H](O[C@@H]2O[C@H](C)C[C@H](N(C)C)[C@H]2O)[C@](C)(OC)C[C@@H](C)C(=O)[C@H](C)[C@@H](O)[C@]1(C)O`, the MIC (Streptococcus pneumoniae [1]) is reported as > 256 µg/mL, the MIC (Streptococcus pneumoniae [2]) is reported as 128 µg/mL (≈ 217 µM) and the MIC (Streptococcus pneumoniae [3]) is reported as 128 µg/mL (≈ 217 µM). The MIC (Streptococcus pneumoniae [4]) was 64 µg/mL (≈ 109 µM), the MIC (Staphylococcus aureus [8]) was > 256 µg/mL and the MIC [12] was > 256 µg/mL. The MIC (Staphylococcus aureus [13]) was > 256 µg/mL.
`CC[C@H]1OC(=O)[C@H](C)[C@@H](OC/C=C/c2cncc3ccccc23)[C@H](C)[C@@H](O[C@@H]2O[C@H](C)C[C@H](N(C)C)[C@H]2O)[C@](C)(OC)C[C@@H](C)/C(=N\OCc2ccccc2Cl)[C@H](C)[C@H]2OC(=O)O[C@@]21C` was tested, and the MIC (Streptococcus pneumoniae [1]) was 32 µg/mL (≈ 34.7 µM), the MIC (Streptococcus pneumoniae [2]) was 16 µg/mL (≈ 17.3 µM) and the MIC (Streptococcus pneumoniae [3]) was 32 µg/mL (≈ 34.7 µM). For the same molecule, the MIC (Streptococcus pneumoniae [4]) was 16 µg/mL (≈ 17.3 µM), the MIC (Staphylococcus aureus [8]) was 256 µg/mL (≈ 277 µM) and the MIC [12] was 128 µg/mL (≈ 139 µM). The MIC (Staphylococcus aureus [13]) was 64 µg/mL (≈ 69.4 µM).
`CC[C@H]1OC(=O)[C@H](C)[C@@H](O/C=C\Cc2cncnc2)[C@H](C)[C@@H](O[C@@H]2O[C@H](C)C[C@H](N(C)C)[C@H]2O)[C@](C)(OC)C[C@@H](C)/C(=N\OCc2ccccc2)[C@H](C)[C@@H](O)[C@]1(C)O` was tested, and the MIC (Streptococcus pneumoniae [1]) was 64 µg/mL (≈ 78.7 µM), the MIC (Streptococcus pneumoniae [2]) was 2 µg/mL (≈ 2.46 µM) and the MIC (Streptococcus pneumoniae [3]) was 32 µg/mL (≈ 39.4 µM). The MIC (Streptococcus pneumoniae [4]) was 2 µg/mL (≈ 2.46 µM), the MIC (Staphylococcus aureus [8]) was 4 µg/mL (≈ 4.92 µM) and the MIC [12] was > 256 µg/mL. It also gave an MIC (Staphylococcus aureus [13]) of 32 µg/mL (≈ 39.4 µM).
Molecule `CC[C@H]1OC(=O)[C@H](C)[C@@H](O/C=C\Cc2cncnc2)[C@H](C)[C@@H](O[C@@H]2O[C@H](C)C[C@H](N(C)C)[C@H]2O)[C@](C)(OC)C[C@@H](C)/C(=N\O)[C@H](C)[C@@H](O)[C@]1(C)O` has an MIC (Streptococcus pneumoniae [1]) of 128 µg/mL (≈ 177 µM), an MIC (Streptococcus pneumoniae [2]) of 0.25 µg/mL (≈ 0.346 µM) and an MIC (Streptococcus pneumoniae [3]) of 16 µg/mL (≈ 22.1 µM). The MIC (Streptococcus pneumoniae [4]) was 0.064 µg/mL (≈ 0.0885 µM), the MIC (Staphylococcus aureus [8]) was 0.064 µg/mL (≈ 0.0885 µM) and the MIC [12] was > 256 µg/mL. The MIC (Staphylococcus aureus [13]) was 0.064 µg/mL (≈ 0.0885 µM).
For `C=CCO[C@H]1[C@H](C)[C@@H](O[C@@H]2O[C@H](C)C[C@H](N(C)C)[C@H]2O)[C@](C)(OC)C[C@@H](C)C(=O)[C@H](C)[C@@H](O)[C@](C)(O)[C@@H](CC)OC(=O)[C@@H]1C`, the MIC (Streptococcus pneumoniae [1]) was > 256 µg/mL, the MIC (Streptococcus pneumoniae [2]) was 64 µg/mL (≈ 102 µM) and the MIC (Streptococcus pneumoniae [3]) was 128 µg/mL (≈ 203 µM). For the same molecule, the MIC (Streptococcus pneumoniae [4]) was 32 µg/mL (≈ 50.8 µM), the MIC (Staphylococcus aureus [8]) was 256 µg/mL (≈ 406 µM) and the MIC [12] was > 256 µg/mL. The MIC (Staphylococcus aureus [13]) was > 256 µg/mL.
Work on `CC[C@H]1OC(=O)[C@H](C)[C@@H](OC/C=C/c2cncnc2)[C@H](C)[C@@H](O[C@@H]2O[C@H](C)C[C@H](N(C)C)[C@H]2O)[C@](C)(OC)C[C@@H](C)/C(=N\OCc2ccccc2)[C@H](C)[C@H]2OC(=O)O[C@@]21C` yielded an MIC (Streptococcus pneumoniae [1]) of 64 µg/mL (≈ 76.3 µM), an MIC (Streptococcus pneumoniae [2]) of 4 µg/mL (≈ 4.77 µM) and an MIC (Streptococcus pneumoniae [3]) of 64 µg/mL (≈ 76.3 µM). For the same molecule, the MIC (Streptococcus pneumoniae [4]) was 2 µg/mL (≈ 2.38 µM), the MIC (Staphylococcus aureus [8]) was 32 µg/mL (≈ 38.1 µM) and the MIC [12] was > 256 µg/mL. It also gave an MIC (Staphylococcus aureus [13]) of 32 µg/mL (≈ 38.1 µM).
Molecule `CC[C@H]1OC(=O)[C@H](C)[C@@H](O/C=C\Cc2cncnc2)[C@H](C)[C@@H](O[C@@H]2O[C@H](C)C[C@H](N(C)C)[C@H]2O)[C@](C)(OC)C[C@@H](C)/C(=N\OCc2ccccc2Cl)[C@H](C)[C@H]2OC(=O)O[C@@]21C` has an MIC (Streptococcus pneumoniae [1]) of 32 µg/mL (≈ 36.6 µM), an MIC (Streptococcus pneumoniae [4]) of 0.25 µg/mL (≈ 0.286 µM) and an MIC (Staphylococcus aureus [8]) of 32 µg/mL (≈ 36.6 µM). The MIC [12] was 64 µg/mL (≈ 73.3 µM) and the MIC (Staphylococcus aureus [13]) was 8 µg/mL (≈ 9.16 µM).
`CC[C@H]1OC(=O)[C@H](C)[C@@H](OC/C=C/c2cncnc2)[C@H](C)[C@@H](O[C@@H]2O[C@H](C)C[C@H](N(C)C)[C@H]2O)[C@](C)(OC)C[C@@H](C)/C(=N\OCc2ccccc2Cl)[C@H](C)[C@H]2OC(=O)O[C@@]21C` gave an MIC (Streptococcus pneumoniae [1]) of 32 µg/mL (≈ 36.6 µM), an MIC (Streptococcus pneumoniae [4]) of 4 µg/mL (≈ 4.58 µM) and an MIC (Staphylococcus aureus [8]) of 64 µg/mL (≈ 73.3 µM). For the same molecule, the MIC [12] was 64 µg/mL (≈ 73.3 µM) and the MIC (Staphylococcus aureus [13]) was 64 µg/mL (≈ 73.3 µM).
